Seven compounds from ChEMBL document CHEMBL5344414, “Maleimide constrained BAD BH3 domain peptides as BCL-xL Inhibitors: A versatile approach to rapidly identify sites compatible with peptide constraining” (Bioorg Med Chem Lett, 2023) can be followed below.

Active and inactive are the calls of the source. The rule behind the calls is not given here. Where a SMILES comes first, the peptide text is derived from it.

One assay has as its target BCL2L1/BAD (Homo sapiens, UniProt Q07817). Nature of the assay: Inhibition of BAD/His-SUMO tagged BCL-XL (1 to 209 residues; missing 27 to 82 residues) (unknown origin) overexpressed in Escherichia coli BL21 protein-protein interaction by fluorescence anisotropy competition assay. The procedure, abridged:
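Final conditions: 200 nM BCL-xL, 50 nM tracer, 20 mM Tris, 150 mM NaCl, pH 7.6, 20 °C, with peptide titrated. Tracer Kd for BCL-xL was determined beforehand by direct titration (6 nM-125 μM protein).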

Assay [1] addresses Induced myeloid leukemia cell differentiation protein Mcl-1/BH3-interacting domain death agonist (Homo sapiens) (UniProt Q07820+P55957). Kind of assay: Inhibition of BID/MCL-1 interaction (unknown origin) by fluorescence anisotropy competition assay. Format: protein assay. On the technique in general: In fluorescence polarisation assays a small probe gives low polarisation when free and higher when bound to something large.

Induced myeloid leukemia cell differentiation protein Mcl-1/BH3-interacting domain death agonist (Homo sapiens), sequence (P55957 whole entry, looked up, the tested form may be a part): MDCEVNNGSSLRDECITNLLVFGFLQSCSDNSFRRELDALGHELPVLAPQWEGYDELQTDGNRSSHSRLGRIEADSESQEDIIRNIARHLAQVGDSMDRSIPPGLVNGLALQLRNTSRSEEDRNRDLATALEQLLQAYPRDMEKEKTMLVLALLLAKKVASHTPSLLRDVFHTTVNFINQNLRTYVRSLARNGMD
Induced myeloid leukemia cell differentiation protein Mcl-1/BH3-interacting domain death agonist (Homo sapiens), sequence (Q07820 whole entry, looked up, the tested form may be a part): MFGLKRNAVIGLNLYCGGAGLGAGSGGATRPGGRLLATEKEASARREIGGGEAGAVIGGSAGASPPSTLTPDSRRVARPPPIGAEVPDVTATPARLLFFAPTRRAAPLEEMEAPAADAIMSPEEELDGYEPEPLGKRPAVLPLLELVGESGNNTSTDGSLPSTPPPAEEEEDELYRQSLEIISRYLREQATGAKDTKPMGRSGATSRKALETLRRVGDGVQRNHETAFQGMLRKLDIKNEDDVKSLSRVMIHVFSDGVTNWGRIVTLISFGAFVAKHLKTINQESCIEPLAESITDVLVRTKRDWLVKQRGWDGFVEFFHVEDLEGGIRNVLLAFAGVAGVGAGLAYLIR
BCL2L1/BAD, sequence (Q92934 whole entry, the tested form may be a part): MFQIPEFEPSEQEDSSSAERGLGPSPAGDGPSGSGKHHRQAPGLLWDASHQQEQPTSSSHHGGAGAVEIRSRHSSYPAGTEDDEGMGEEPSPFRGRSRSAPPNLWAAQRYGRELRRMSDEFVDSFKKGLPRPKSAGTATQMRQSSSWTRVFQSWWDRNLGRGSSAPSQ
BCL2L1/BAD, sequence (Q07817 whole entry, the tested form may be a part): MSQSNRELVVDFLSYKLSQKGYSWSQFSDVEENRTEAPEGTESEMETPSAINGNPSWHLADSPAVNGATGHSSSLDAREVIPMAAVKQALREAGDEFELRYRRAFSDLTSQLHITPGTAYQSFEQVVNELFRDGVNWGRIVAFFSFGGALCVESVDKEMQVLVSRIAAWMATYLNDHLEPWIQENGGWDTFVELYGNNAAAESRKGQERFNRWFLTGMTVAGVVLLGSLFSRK

What is called IC50 is the midpoint of a concentration-inhibition curve. `CSCC[C@H](NC(=O)[C@H](CCCNC(=N)N)NC(=O)[C@H](CCCNC(=N)N)NC(=O)[C@H](CC(C)C)NC(=O)[C@H](CCC(=O)O)NC(=O)[C@H](CCCNC(=N)N)NC(=O)CNC(=O)[C@H](Cc1ccc(O)cc1)NC(=O)[C@H](CCCNC(=N)N)NC(=O)[C@H](CCC(N)=O)NC(=O)[C@H](C)NC(=O)[C@H](C)NC(=O)[C@H](Cc1c[nH]c2ccccc12)NC(=O)[C@H](CC(C)C)NC(=O)[C@H](CC(N)=O)NC(C)=O)C(=O)N[C@@H](CO)C(=O)N[C@@H](CC(=O)O)C(=O)N[C@@H](CCC(=O)O)C(=O)N[C@@H](Cc1ccccc1)C(=O)N[C@H](C(=O)N[C@@H](CC(=O)O)C(=O)N[C@@H](CO)C(=O)N[C@@H](Cc1ccccc1)C(=O)N[C@@H](CCCCN)C(=O)N[C@@H](CCCCN)C(N)=O)C(C)C` showed an IC50 on BCL2L1/BAD of 0.2 µM. Also, the inhibition result in assay [1] is “inactive”.

`CSCC[C@@H]1NC(=O)[C@@H](NC(=O)[C@H](CCCNC(=N)N)NC(=O)[C@H](CC(C)C)NC(=O)[C@H](CCC(=O)O)NC(=O)[C@H](CCCNC(=N)N)NC(=O)CNC(=O)[C@H](Cc2ccc(O)cc2)NC(=O)[C@H](CCCNC(=N)N)NC(C)=O)CS2=S(C[C@@H](C(=O)N[C@@H](Cc3ccccc3)C(=O)N[C@H](C(=O)N[C@@H](CC(=O)O)C(=O)N[C@@H](CO)C(=O)N[C@@H](Cc3ccccc3)C(=O)N[C@@H](CCCCN)C(=O)N[C@@H](CCCCN)C(N)=O)C(C)C)NC(=O)[C@H](CC(=O)O)NC(=O)[C@H](CO)NC1=O)C(=O)NC2=O` (stereo partly specified) displayed an IC50 on BCL2L1/BAD of 2.4 µM. In assay [1], the inhibition entry is “inactive”. In the case of `CSCC[C@H](NC(=O)[C@H](CS)NC(=O)[C@H](CCCNC(=N)N)NC(=O)[C@H](CC(C)C)NC(=O)[C@H](CCC(=O)O)NC(=O)[C@H](CCCNC(=N)N)NC(=O)CNC(=O)[C@H](Cc1ccc(O)cc1)NC(=O)[C@H](CCCNC(=N)N)NC(C)=O)C(=O)N[C@@H](CO)C(=O)N[C@@H](CC(=O)O)C(=O)N[C@@H](CS)C(=O)N[C@@H](Cc1ccccc1)C(=O)N[C@H](C(=O)N[C@@H](CC(=O)O)C(=O)N[C@@H](CO)C(=O)N[C@@H](Cc1ccccc1)C(=O)N[C@@H](CCCCN)C(=O)N[C@@H](CCCCN)C(N)=O)C(C)C` (Ac-RYGRELRCMSDCFVDSFKK-NH2), on BCL2L1/BAD, the IC50 is 6.9 µM. Besides, the inhibition result in assay [1] is “inactive”. For the compound `CSCC[C@H](NC(=O)[C@H](CCCNC(=N)N)NC(=O)[C@H](CCCNC(=N)N)NC(=O)[C@H](CC(C)C)NC(=O)[C@H](CCC(=O)O)NC(=O)[C@H](CCCNC(=N)N)NC(=O)CNC(=O)[C@H](Cc1ccc(O)cc1)NC(=O)[C@H](CCCNC(=N)N)NC(C)=O)C(=O)N[C@@H](CS)C(=O)N[C@@H](CC(=O)O)C(=O)N[C@@H](CCC(=O)O)C(=O)N[C@@H](Cc1ccccc1)C(=O)N[C@@H](CS)C(=O)N[C@@H](CC(=O)O)C(=O)N[C@@H](CO)C(=O)N[C@@H](Cc1ccccc1)C(=O)N[C@@H](CCCCN)C(=O)N[C@@H](CCCCN)C(N)=O` (Ac-RYGRELRRMCDEFCDSFKK-NH2), the IC50 at BCL2L1/BAD came to 2.9 µM. On BCL2L1/BAD, `CSCC[C@H](NC(=O)[C@H](CCCNC(=N)N)NC(=O)[C@H](CCCNC(=N)N)NC(=O)[C@H](CC(C)C)NC(=O)[C@H](CCC(=O)O)NC(=O)[C@H](CCCNC(=N)N)NC(=O)CNC(=O)[C@H](Cc1ccc(O)cc1)NC(=O)[C@H](CCCNC(=N)N)NC(C)=O)C(=O)N[C@@H](CO)C(=O)N[C@@H](CS)C(=O)N[C@@H](CCC(=O)O)C(=O)N[C@@H](Cc1ccccc1)C(=O)N[C@H](C(=O)N[C@@H](CS)C(=O)N[C@@H](CO)C(=O)N[C@@H](Cc1ccccc1)C(=O)N[C@@H](CCCCN)C(=O)N[C@@H](CCCCN)C(N)=O)C(C)C` (Ac-RYGRELRRMSCEFVCSFKK-NH2) yielded an IC50 of more than 50 µM. Compound `CSCC[C@H](NC(=O)[C@H](CCCNC(=N)N)NC(=O)[C@H](CCCNC(=N)N)NC(=O)[C@H](CC(C)C)NC(=O)[C@H](CCC(=O)O)NC(=O)[C@H](CCCNC(=N)N)NC(=O)CNC(=O)[C@H](Cc1ccc(O)cc1)NC(=O)[C@H](CCCNC(=N)N)NC(C)=O)C(=O)N[C@@H](CO)C(=O)N[C@@H](CC(=O)O)C(=O)N[C@@H](CS)C(=O)N[C@@H](Cc1ccccc1)C(=O)N[C@H](C(=O)N[C@@H](CC(=O)O)C(=O)N[C@@H](CS)C(=O)N[C@@H](Cc1ccccc1)C(=O)N[C@@H](CCCCN)C(=O)N[C@@H](CCCCN)C(N)=O)C(C)C` (Ac-RYGRELRRMSDCFVDCFKK-NH2) had an IC50 on BCL2L1/BAD of 4.5 µM. On BCL2L1/BAD, `CSCC[C@H](NC(=O)[C@H](CCCNC(=N)N)NC(=O)[C@H](CCCNC(=N)N)NC(=O)[C@H](CC(C)C)NC(=O)[C@H](CCC(=O)O)NC(=O)[C@H](CCCNC(=N)N)NC(=O)CNC(=O)[C@H](Cc1ccc(O)cc1)NC(=O)[C@H](CCCNC(=N)N)NC(C)=O)C(=O)N[C@@H](CO)C(=O)N[C@@H](CC(=O)O)C(=O)N[C@@H](CCC(=O)O)C(=O)N[C@@H](Cc1ccccc1)C(=O)N[C@H](C(=O)N[C@@H](CC(=O)O)C(=O)N[C@@H](CO)C(=O)N[C@@H](Cc1ccccc1)C(=O)N[C@@H](CCCCN)C(=O)N[C@@H](CCCCN)C(N)=O)C(C)C` (Ac-RYGRELRRMSDEFVDSFKK-NH2) yielded an IC50 of 3.6 µM. Also, the inhibition entry in assay [1] is “inactive”.
